Laboratory results published in ChEMBL document CHEMBL3997841, “Continued optimization of the M5 NAM ML375: Discovery of VU6008667, an M5 NAM with high CNS penetration and a desired short half-life in rat for addiction studies” (Bioorg Med Chem Lett, 2017).
Converted amounts (≈) assume the structure as drawn.

What was measured:
[1] = biological target: T1, Muscarinic acetylcholine receptor M5 (Homo sapiens, UniProt P08912); assay: Negative allosteric modulation of human M5 receptor expressed in CHO cells assessed as inhibition of acetyl choline-induced calcium mobilization preincubated for 150 secs followed by acetyl choline addition by Fluo-4-AM dye based fluorescence assay; assay type: functional, cell-based
T1 sequence (P08912 whole entry): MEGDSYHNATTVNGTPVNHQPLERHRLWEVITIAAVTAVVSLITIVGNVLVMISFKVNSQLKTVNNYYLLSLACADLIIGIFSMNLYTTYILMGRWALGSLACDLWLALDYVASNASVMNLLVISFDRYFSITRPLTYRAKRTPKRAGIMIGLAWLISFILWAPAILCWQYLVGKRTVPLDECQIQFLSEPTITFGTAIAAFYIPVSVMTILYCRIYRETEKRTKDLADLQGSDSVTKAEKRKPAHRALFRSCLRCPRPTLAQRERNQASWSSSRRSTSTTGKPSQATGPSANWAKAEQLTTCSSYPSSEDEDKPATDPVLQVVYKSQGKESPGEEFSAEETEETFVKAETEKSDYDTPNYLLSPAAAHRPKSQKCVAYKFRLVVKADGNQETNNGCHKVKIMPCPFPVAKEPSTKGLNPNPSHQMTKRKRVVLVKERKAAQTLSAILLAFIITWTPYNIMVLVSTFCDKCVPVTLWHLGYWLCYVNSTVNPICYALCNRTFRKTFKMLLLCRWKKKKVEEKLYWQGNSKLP
How it was run: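 Intracellular calcium mobilization in CHO cells stably transfected with human M5 receptor, run in the presence of an ACh EC80 concentration; values are means of at least three independent determinations, each performed in triplicate.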

[2] = (§1) Fraction unbound in human plasma at 5 uM after 4 hrs by LC-MS/MS based equilibrium dialysis method; assay type: ADME, cell-free
[3] = (§2) Fraction unbound in rat plasma at 5 uM after 4 hrs by LC-MS/MS based equilibrium dialysis method; assay type: ADME, cell-free
[4] = Clearance in rat plasma by LC/MS/MS analysis; assay type: ADME
[5] = Elimination half life in rat by LC-MS/MS analysis; assay type: ADME; conditions: in vivo, read-out: beta t1/2
[6] = biological target: T2, Muscarinic acetylcholine receptor M5 (Homo sapiens) (UniProt P08912); assay: Negative allosteric modulation of human M5 receptor expressed in CHO cells assessed as inhibition of acetyl choline-induced calcium mobilization at 10 uM preincubated for 150 secs followed by acetyl choline addition by Fluo-4-AM dye based fluorescence assay relative to acetyl choline; values are per cent of control
T2 sequence (whole entry): T1 sequence (P08912 whole entry)

[7] = biological target: T3, Muscarinic acetylcholine receptor M5 (Rattus norvegicus, UniProt P08911); assay: Negative allosteric modulation of rat M5 receptor expressed in CHO cells assessed as inhibition of acetyl choline-induced calcium mobilization preincubated for 150 secs followed by acetyl choline addition by Fluo-4-AM dye based fluorescence assay; assay type: functional, cell-based
T3 sequence (P08911 whole entry): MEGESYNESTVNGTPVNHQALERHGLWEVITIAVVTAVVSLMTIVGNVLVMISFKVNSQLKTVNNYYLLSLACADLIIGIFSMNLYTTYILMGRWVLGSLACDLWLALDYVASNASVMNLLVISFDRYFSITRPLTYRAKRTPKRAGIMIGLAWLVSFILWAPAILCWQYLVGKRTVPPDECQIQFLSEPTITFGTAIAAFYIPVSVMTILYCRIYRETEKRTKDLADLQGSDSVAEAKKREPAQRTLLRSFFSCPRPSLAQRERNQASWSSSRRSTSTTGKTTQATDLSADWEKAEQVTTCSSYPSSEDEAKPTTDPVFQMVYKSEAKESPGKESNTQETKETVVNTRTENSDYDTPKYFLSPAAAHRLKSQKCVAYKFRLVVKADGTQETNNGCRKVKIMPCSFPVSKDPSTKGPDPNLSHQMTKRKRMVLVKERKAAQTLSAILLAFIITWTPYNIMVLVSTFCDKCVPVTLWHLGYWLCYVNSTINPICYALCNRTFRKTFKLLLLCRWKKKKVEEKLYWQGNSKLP
How it was run: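 Calcium mobilization assay in CHO cells stably transfected with rat M5 receptor; data are means of at least three independent determinations done in triplicate.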

Plasma [8] = assay: as §1; assay type: ADME, cell-free; conditions: 4 h, 5 µM
Plasma [9] = assay: as §2; assay type: ADME, cell-free; conditions: 4 h, 5 µM
Brain = assay: Fraction unbound in rat brain at 1 uM after 4 hrs by LC-MS/MS based equilibrium dialysis method; assay type: ADME, tissue-based
[10] = Volume of distribution at steady state in rat at 1 mg/kg, iv or 3 mg/kg, po by LC-MS/MS analysis; assay type: ADME, organism-based; conditions: in vivo, read-out: Vdss
[11] = Clearance in rat at 1 mg/kg, iv or 3 mg/kg, po by LC-MS/MS analysis; assay type: ADME, organism-based; conditions: in vivo
Rattus norvegicus = assay: Oral bioavailability in rat at 3 mg/kg by LC-MS/MS analysis; assay type: ADME, organism-based; conditions: in vivo
[12] = biological target: T4, Muscarinic acetylcholine receptor M5 (Rattus norvegicus) (UniProt P08911); assay: Negative allosteric modulation of rat M5 receptor expressed in CHO cells assessed as inhibition of acetyl choline-induced calcium mobilization at 10 uM preincubated for 150 secs followed by acetyl choline addition by Fluo-4-AM dye based fluorescence assay relative to acetyl choline; values are per cent of control
T4 sequence (whole entry): T3 sequence (P08911 whole entry)

[13] = Aqueous solubility of the compound; assay type: physicochemical; conditions: buffer
[14] = Selectivity ratio of IC50 for rat M5 receptor expressed in CHO cells to IC50 for human M5 receptor expressed in CHO cells; assay type: cell-based

Row | Compound | IC50 ([1]; read-out: IC50) | fraction unbound at 4 h, 5 µM [2] | fraction unbound at 4 h, 5 µM [3] | clearance [4] | half-life [5] | residual activity [6] | IC50 ([1]; read-out: pIC50 (converted)) | IC50 [7] | Fu (Plasma [8]) | Fu (Plasma [9]) | Fu (Brain) | Vd [10] | clearance [11] | F (Rattus norvegicus) | residual activity [12] | solubility [13] | Ratio IC50 [14]
1 | O=C(c1ccc(F)c(F)c1)N1CCN2C(=O)c3ccccc3[C@@]12c1ccc(N2CCCCC2)cc1 | 6.04 µM | < 0.01 | < 0.01 | > 70 mL/min/kg | < 30 min | 10.5% | – | – | – | – | – | – | – | – | – | – | –
2 | O=C(c1ccc(F)c(F)c1)N1CCN2C(=O)c3ccccc3[C@@]12c1ccc(N2CCc3ccccc3C2)cc1 | 8.21 µM | < 0.01 | < 0.01 | > 70 mL/min/kg | < 30 min | 20.1% | 7.76 µM | – | – | – | – | – | – | – | – | – | –
3 | N#CC1CCCN(c2ccc([C@@]34c5ccccc5C(=O)N3CCN4C(=O)c3ccc(F)c(F)c3)cc2)C1 (some centres not stated) | – | < 0.01 | < 0.01 | > 70 mL/min/kg | < 30 min | 26.3% | – | – | – | – | – | – | – | – | – | – | –
4 | O=C(c1ccc(F)c(F)c1)N1CCN2C(=O)c3ccccc3[C@@]12c1ccc(NC2CCC2)cc1 | 6.92 µM | < 0.01 | < 0.01 | > 70 mL/min/kg | < 30 min | 25.5% | 6.76 µM | – | – | – | – | – | – | – | – | – | –
5 | O=C(c1ccc(F)c(F)c1)N1CCN2C(=O)c3ccccc3[C@@]12c1ccc(N2CC3(C2)CC(F)(F)C3)cc1 | > 10 µM | < 0.01 | < 0.01 | > 70 mL/min/kg | < 30 min | 26.2% | – | – | – | – | – | – | – | – | – | – | –
6 | O=C(c1ccc(F)c(F)c1)N1CCN2C(=O)c3ccccc3[C@@]12c1ccc(N2CCC(F)CC2)cc1 | 4.28 µM | < 0.01 | < 0.01 | > 70 mL/min/kg | < 30 min | 13.6% | – | – | – | – | – | – | – | – | – | – | –
7 | O=C(c1ccc(F)c(F)c1)N1CCN2C(=O)c3ccccc3[C@@]12c1ccc(N2CCC[C@H]2c2cccnc2)cc1 | 3.5 µM | < 0.01 | < 0.01 | > 70 mL/min/kg | < 30 min | 6% | – | – | – | – | – | – | – | – | – | – | –
8 | O=C(c1ccc(F)c(F)c1)N1CCN2C(=O)c3ccccc3[C@@]12c1ccc(N2CCC(C(F)(F)F)CC2)cc1 | 3.42 µM | < 0.01 | < 0.01 | > 70 mL/min/kg | < 30 min | 3.2% | – | – | – | – | – | – | – | – | – | – | –
9 | CN(c1ccc([C@@]23c4ccccc4C(=O)N2CCN3C(=O)c2ccc(F)c(F)c2)cc1)C1CCC1 | – | < 0.01 | < 0.01 | > 70 mL/min/kg | < 30 min | 2.6% | – | – | – | – | – | – | – | – | – | 10000 µg/mL (≈ 21.1 mM) | –
10 | O=C(c1ccc(F)c(F)c1)N1CCN2C(=O)c3ccccc3[C@@]12c1ccc(N2CCC(F)(F)CC2)cc1 | 1.82 µM | < 0.01 | < 0.01 | > 70 mL/min/kg | < 30 min | 3.1% | – | – | – | – | – | – | – | – | – | 10000 µg/mL (≈ 19.6 mM) | 2
11 | O=C(c1ccc(F)c(F)c1)N1CCN2C(=O)c3ccccc3[C@@]12c1ccc(N2CC[C@@H](F)C2)cc1 | 3.09 µM | < 0.01 | < 0.01 | > 70 mL/min/kg | < 30 min | 3.3% | 3.02 µM | – | – | – | – | – | – | – | – | – | –

Further lines, with some results ahead:

Row | IC50 ([1]; read-out: IC50) | fraction unbound at 4 h, 5 µM [2] | fraction unbound at 4 h, 5 µM [3] | clearance [4] | half-life [5] | residual activity [6] | IC50 ([1]; read-out: pIC50 (converted)) | IC50 [7] | Fu (Plasma [8]) | Fu (Plasma [9]) | Fu (Brain) | Vd [10] | clearance [11] | F (Rattus norvegicus) | residual activity [12] | solubility [13] | Compound | Ratio IC50 [14]
12 | 4.55 µM | < 0.01 | < 0.01 | > 70 mL/min/kg | < 30 min | 27% | 4.47 µM | – | – | – | – | – | – | – | – | – | CC1Cc2ccccc2N1c1ccc([C@@]23c4ccccc4C(=O)N2CCN3C(=O)c2ccc(F)c(F)c2)cc1 (some centres not stated) | –
13 | – | – | – | – | – | – | – | 1.6 µM | 0.006 | 0.014 | 0.003 | 7.4 L/kg | 82 mL/min/kg | 17% | 2.6% | – | Cc1cc([C@@]23c4ccccc4C(=O)N2CCN3C(=O)c2ccc(F)c(F)c2)ccc1Cl | –
14 | – | < 0.01 | < 0.01 | > 70 mL/min/kg | < 30 min | 3.6% | – | – | – | – | – | – | – | – | – | – | CC1CCCN(c2ccc([C@@]34c5ccccc5C(=O)N3CCN4C(=O)c3ccc(F)c(F)c3)cc2)C1 (some centres not stated) | –
15 | – | < 0.01 | < 0.01 | > 70 mL/min/kg | < 30 min | 7.5% | – | – | – | – | – | – | – | – | – | – | CCOC(=O)N1CCN(c2ccc([C@@]34c5ccccc5C(=O)N3CCN4C(=O)c3ccc(F)c(F)c3)cc2)CC1 | –
16 | – | – | – | – | – | 2.3% | – | – | – | – | – | – | – | – | – | < 10 µg/mL | O=C(c1ccc(F)c(F)c1)N1CCN2C(=O)c3ccccc3[C@@]12c1ccc(Cl)cc1 | –
17 | 5.7 µM | < 0.01 | < 0.01 | > 70 mL/min/kg | < 30 min | 2.6% | – | – | – | – | – | – | – | – | – | – | O=C(c1ccc(F)c(F)c1)N1CCN2C(=O)c3ccccc3[C@@]12c1ccc(N2CCCCC2C(F)(F)F)cc1 (some centres not stated) | –
18 | 6.36 µM | < 0.01 | < 0.01 | > 70 mL/min/kg | < 30 min | 6.9% | – | – | – | – | – | – | – | – | – | – | O=C(c1ccc(F)c(F)c1)N1CCN2C(=O)c3ccccc3[C@@]12c1ccc(N2CCCC(F)C2)cc1 (some centres not stated) | –
19 | 1.46 µM | < 0.01 | < 0.01 | > 70 mL/min/kg | < 30 min | 3.1% | – | – | – | – | – | – | – | – | – | 10000 µg/mL (≈ 19.6 mM) | O=C(c1ccc(F)c(F)c1)N1CCN2C(=O)c3ccccc3[C@@]12c1ccc(N2CCCC(F)(F)C2)cc1 | 2
